Bioassay records from PubChem.
MT stabilize HCS – microtubule stabilization, imaging screen; % tubulin-high responders, % at 10 µM; HeLa tubulin immunostaining HCS, 24 h; share of cells brighter than vehicle mean+2SD; 200,000 tested, 0.83% active; AID 2205;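 active = plate Z-score above 3 for both tubulin-high and condensed-nucleus cell shares, with cell loss under 80%, at 10 µM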;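 note: anti alpha tubulin signal scored within the nucleus-defined area of each cell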
b-catenin transl – modulators of beta-catenin nuclear translocation | AID 1665 | 190,000 tested, 0.3% active | HeLa beta-catenin nuclear translocation, immunofluorescence imaging | nuclear translocation activity, % at 5 µM;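 active = nuclear translocation activity above 50% at 5 µM, with a well cell count of 50 or more; inconclusive = wells under 50 cells across six images, flagged as toxic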;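 note: per-cell ratio of nuclear to cytoplasmic median beta-catenin stain intensity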
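assay system = human HeLa cells, endogenous beta-catenin | times = compound treatment 24 h, 37°C, 5% CO2 | detection = Anti-beta-catenin immunofluorescence on PFA-fixed, Triton-permeabilized cells, DAPI nuclei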
Autophagy HCS – modulators of autophagy | MEF GFP-LC3 puncta imaging; test concentration mostly 10 µM | calls only at 10 µM (by protocol) | 190,000 tested, 0.98% active;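 active = percentage of spot-positive cells more than 3 SD above its plate mean, without a fluorescence outlier flag or 80% toxicity; inconclusive = no clear call, values can overlap the other calls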
Wee1 stabilizer – human Wee1 degradation inhibition, primary screen | P30291 | HeLa Luc-Wee1K328M stability, luciferase luminescence; 100% = proteasome inhibitor MG132 effect | reporter increase, % at 5 µM | 220,000 tested, 1.2% active;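 active = activation above the mean of all tested compounds plus 3 SD, set per screening run, cut at about 8.8% in these data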;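 note: cells exposed to compound for 20 h before luminescence read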
Target sequence (P30291 whole entry K328M): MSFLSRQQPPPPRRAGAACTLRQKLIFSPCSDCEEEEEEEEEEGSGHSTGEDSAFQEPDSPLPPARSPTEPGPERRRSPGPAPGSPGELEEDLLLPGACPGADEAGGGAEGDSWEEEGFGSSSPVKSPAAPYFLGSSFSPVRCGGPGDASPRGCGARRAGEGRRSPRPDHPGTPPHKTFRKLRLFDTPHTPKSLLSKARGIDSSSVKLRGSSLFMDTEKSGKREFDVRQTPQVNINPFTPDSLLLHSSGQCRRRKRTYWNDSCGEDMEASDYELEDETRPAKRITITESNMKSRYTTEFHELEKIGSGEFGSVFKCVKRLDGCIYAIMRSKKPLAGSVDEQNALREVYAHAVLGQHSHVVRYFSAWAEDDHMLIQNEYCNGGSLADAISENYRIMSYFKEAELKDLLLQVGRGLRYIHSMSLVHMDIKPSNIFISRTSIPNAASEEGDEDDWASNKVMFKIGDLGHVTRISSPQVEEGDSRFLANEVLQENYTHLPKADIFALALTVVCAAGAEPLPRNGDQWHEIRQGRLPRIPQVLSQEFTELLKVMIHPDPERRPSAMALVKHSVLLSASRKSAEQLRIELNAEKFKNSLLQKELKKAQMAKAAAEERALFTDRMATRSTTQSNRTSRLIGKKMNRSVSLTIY
Insulin prom up – MIN6 insulin promoter up-regulation; MIN6 insulin promoter-GFP reporter, high-content imaging; stronger effect = higher value; z-score at 5 µM; 190,000 tested, 0.3% active; AID 1625;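 active = z-score above 3 at 5 µM with at least 500 cells counted in the well; inconclusive = wells under 500 cells, flagged as cytotoxic or low count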
Hits are given with their value; i = inactive; ? = inconclusive; nt = no result shown; + = active, no number. Hits are enriched below; roughly 2.9% of the tested compounds scored in any of these assays.

SMILES	MT stabilize HCS	b-catenin transl	Autophagy HCS	Wee1 stabilizer	Insulin prom up
Nc1cccc2c1C(=O)N(Cc1cccc(Cl)c1)C2=O	i	nt	i	11	i
COc1ccc(C(=O)N2c3ccc(F)cc3CCC2C)cc1OC (stereo not given)	i	i	i	i	i
COc1ccc(NS(=O)(=O)c2ccc(/C=C/C(=O)O)cc2)cc1S(=O)(=O)N1CCOCC1	nt	i	nt	i	i
O=c1[nH]c(/C=C/c2ccc(OC(F)F)cc2)nc2c1cnn2-c1ccccc1	i	i	i	i	i
CCn1ncc(/C=N\NC(=O)c2csc3ccccc23)c1C	48	129	i	i	i
Cn1cc(C(=O)NC2C3CC4CC(C3)CC2C4)cn1 (stereo not given)	i	nt	i	i	i
COc1cc(/C=C(\C#N)C(=O)NCc2ccccc2)ccc1OCc1ccc(C(=O)O)cc1	nt	i	nt	10.6	nt
Cc1cccc(OCc2nc(-c3ccccn3)n[nH]2)c1	i	i	i	i	i
O=c1c2c(-c3ccccc3)csc2nc2c3ccccc3c(NCCN3CCOCC3)nn12	i	i	+	i	i
CN(C)c1ccc(Cl)cc1N	i	i	i	i	i
Cc1cc(C(=O)CSc2nncn2C)c(C)n1-c1ccccc1	i	i	i	i	i
CCP(=O)(c1cccc([N+](=O)[O-])c1)c1cccc([N+](=O)[O-])c1	nt	i	nt	i	i
CCN(CC)CCNc1nc2c(c(=O)[nH]c(=O)n2C)n1CC(O)COc1ccc(Cl)cc1Cl (stereo not given)	i	i	i	i	i
O=C(CSc1nnc(NC(=O)Cc2ccccc2)s1)NCc1ccco1	i	i	i	i	i
N#C/C(=C/c1ccc(N2CCOCC2)o1)c1ccc(Cl)cc1	47.7	i	+	i	nt
N#Cc1ccc(-c2cccnc2)nc1SCC(=O)c1ccccc1	nt	i	nt	i	i
CCCC(NCC(O)COc1ccc(-c2ccccc2)cc1)c1ccccc1 (stereo not given)	22.4	i	i	i	i
O=C1c2ccccc2N2C(=O)c3ccccc3[C@H]2N1c1ccccc1	i	nt	i	i	i
CCOc1ccc(Br)cc1/C(C)=N\NC1=NCCN1	35	82	i	i	i
Brc1ccc(Oc2nsnc2N2CCOCC2)cc1	i	i	i	i	3.88
CCOC(=O)c1c(-c2ccccc2Cl)csc1NC(=O)CSc1nc(C)cc(=O)[nH]1	i	i	i	i	i
CSc1ccc(CN2CCC(CO)(Cc3ccc(Cl)cc3)CC2)cc1	i	i	+	i	nt
N=C(N)SCc1cn2ccccc2n1	i	i	i	8.8	nt
CC1=CC(C)(C)N(S(=O)(=O)c2ccc(F)cc2)c2ccc(C)cc21	24	i	i	i	nt
Cc1nnc(NC(=O)c2nn(CC(C)C)c(=O)c3ccccc23)s1	i	i	i	10.4	i
SMILES	MT stabilize HCS	b-catenin transl	Autophagy HCS	Wee1 stabilizer	Insulin prom up
O=S(=O)(c1ccc(S(=O)(=O)N(Cc2ccccc2)Cc2ccco2)cc1)N1CCCC1	i	nt	i	i	nt
OC(CNCC(c1ccc(Cl)cc1Cl)c1c[nH]c2ccccc12)c1ccccc1 (stereo not given)	11	i	i	i	i
N=c1c2c(n(Cc3ccc([N+](=O)[O-])cc3)c3c1CCC3)CCCC2	i	i	+	i	i
O=C(Nc1ccccc1)c1cc(N2CCOCC2)nc2ccccc12	i	i	i	i	i
Cc1cc(NC(=O)c2ccccc2)n(-c2nc3ccccc3[nH]2)n1	i	i	+	i	i
CC1c2[nH]c3ccccc3c2CCN1C(=O)Nc1ccccc1 (stereo not given)	43	i	i	i	?
O=C(CNC(=S)N(Cc1ccccc1)Cc1cccnc1)NC1CCCC1	i	i	i	i	i
Cc1cccc(C(=O)NC2CCN(S(=O)(=O)c3ccccc3)CC2)c1	i	i	i	i	nt
COc1ccc(C(=O)Nc2c(Cl)cc(Cl)cc2C(=O)N2CCOCC2)cc1	i	i	i	8.9	i
O=c1c2ccccc2nc2c3ccccc3c(NCCN3CCOCC3)nn12	i	i	+	i	nt
COc1ccc(Nc2ncnc3scc(-c4ccc(OC)cc4)c23)cc1	13	nt	i	i	i
O=C(Nc1nc2ccc(S(=O)(=O)N3CCOCC3)cc2s1)c1cccs1	i	i	i	10	i
CC(C)(C)C1CCC(=NNC(=O)C(=O)NC2CCCCC2)CC1 (stereo not given)	i	i	i	i	i
COc1cc(/C=C/C(=O)O)cc(S(=O)(=O)N(CC(C)C)CC(C)C)c1OC	i	i	i	i	i
Cc1ccc(C(=O)N2CCN(Cc3ccc4c(c3)OCO4)CC2)o1	i	i	i	i	i
O=C1CC(SC2=NCCS2)C(=O)N1c1cccc(Cl)c1Cl (stereo not given)	i	i	i	i	nt
CCCCNC(C(=O)Nc1ccc(Cl)c([N+](=O)[O-])c1)c1ccccc1 (stereo not given)	i	i	i	i	i
N#Cc1c(N)c(C#N)c(-c2ccc3c(c2)OCO3)c2c1CCCC2	nt	i	nt	nt	i
CC(=O)C1=C(C)NC(SCC(=O)c2ccccc2)=C(C#N)C1c1ccco1 (stereo not given)	i	i	i	i	i
COc1cccc2c(SCC(=O)N/N=C/c3ccc(O)c(O)c3)cc(C)nc12	10	i	i	i	i
COc1ccc(C2=NOC(C(=O)NCc3cccs3)C2)cc1 (stereo not given)	i	nt	+	i	i
CC(C)c1ccc(NC(=O)NC2CCN(CC(=O)Nc3cccc4ccccc34)CC2)cc1	i	i	+	i	i
O=C(N/N=C/c1ccc(F)cc1)c1cc(-c2ccco2)nc2ccccc12	i	53.2	i	i	i
CCOc1ccc(NS(=O)(=O)c2cc(NC(=O)c3ccc(C)cc3)ccc2Cl)cc1	20.7	i	i	i	i
COc1ccc(-n2c(C)cc(/C=C3\SC(=S)N(Cc4ccco4)C3=O)c2C)cc1	i	nt	+	i	i
SMILES	MT stabilize HCS	b-catenin transl	Autophagy HCS	Wee1 stabilizer	Insulin prom up
O=C(c1ccccc1-c1ccccc1)N1CCN(c2ccccn2)CC1	42.8	65.9	i	i	nt
O=C(Nc1ccccc1N1CCOCC1)c1ccc(Cl)c(S(=O)(=O)NCc2ccco2)c1	i	i	i	i	i
Cc1ccc(S(=O)(=O)Nc2ccc(=O)n(Cc3ccc(Cl)c(Cl)c3)c2)cc1	i	i	i	i	3.3
COc1ccc(Nc2nc3ccc(C)cc3cc2C#N)c(OC)c1	i	i	i	i	i
C=C(C)COc1ccc(-c2[nH]ncc2-c2ccc(OC)c(OC)c2)c(O)c1	58	i	i	i	i
COC(C[C@@H](O)CC(=O)COCc1ccccc1)OC	nt	i	nt	nt	i
CS(=O)(=O)N1CCC(Oc2ccccc2C(=O)NCCCc2cccnc2)CC1	i	i	i	i	i
CN1/C(=C\C(=O)CSc2nnc(NCc3ccccc3)s2)C(C)(C)c2ccccc21	i	i	i	i	?
Fc1ccc2nc(Nc3ccccc3)sc2c1	i	i	i	10.6	i
C(=C\c1nc2ccccc2[nH]1)/c1ccccc1	40.5	nt	i	i	nt
CCN1CCN(c2ncnc3c2c(-c2ccccc2)cn3-c2ccc(F)cc2)CC1	i	i	+	i	nt
